ChEMBL document CHEMBL3286182, “4-aminoquinolone piperidine amides: noncovalent inhibitors of DprE1 with long residence time and potent antimycobacterial activity” (J Med Chem, 2014)
Values after ≈ are worked out from the molar mass of the structure shown. Active and inactive are the calls of the source. No cut-off for these calls is given here.

Columns and labels:
[1] = test system: Mycobacterium tuberculosis; assay: Antimycobacterial activity against Mycobacterium tuberculosis H37Rv after 5 days by standard microdilution method; type: functional; conditions: 120 h
[2] = Inhibition of Mycobacterium smegmatis recombinant DprE1 using farnesylphosphoryl-beta-D-ribofuranose as substrate assessed as conversion of amplex red to resorufin after 30 mins; parameters: species or system Mycolicibacterium smegmatis
Summary of the method: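 Msm DprE1 (thioredoxin-6His fusion of Msm Rv3790) at 75 nM, preincubated 30 min with 10 μM FAD. Buffer: 50 mM glycylglycine pH 8.5, 200 mM potassium glutamate, 0.002% Brij-35, 2% DMSO, 25 °C. Started with 300 μM farnesylphosphoryl-β-D-ribofuranose, 0.01 mg/mL HRP and 50 μM Amplex Red.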

[3] = test system: Mycobacterium tuberculosis; assay: Antimycobacterial activity against Mycobacterium tuberculosis H37Rv under hypoxic condition after 6 days by resazurin assay; type: functional
[4] = test system: Staphylococcus aureus; assay: Antimicrobial activity against Staphylococcus aureus ARC517 at 100 uM; type: functional, organism-based
Summary of the method: (§1)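 Nonmycobacterial panel of Candida albicans, Gram-negative and Gram-positive pathogens.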

[5] = test system: Streptococcus pneumoniae; assay: Antimicrobial activity against Streptococcus pneumoniae ARC548 at 100 uM; type: functional, organism-based; summary of the method: as §1
[6] = test system: Haemophilus influenzae; assay: Antimicrobial activity against Haemophilus influenzae ARC446 at 100 uM; type: functional, organism-based; summary of the method: as §1
[7] = test system: Haemophilus influenzae; assay: Antimicrobial activity against Haemophilus influenzae ARC158 at 100 uM; type: functional, organism-based; summary of the method: as §1
[8] = test system: Escherichia coli; assay: Antimicrobial activity against Escherichia coli ARC523 at 100 uM; type: functional, organism-based; summary of the method: as §1
[9] = test system: Escherichia coli; assay: Antimicrobial activity against Escherichia coli ARC524 at 100 uM; type: functional, organism-based; summary of the method: as §1
[10] = test system: Pseudomonas aeruginosa; assay: Antimicrobial activity against Pseudomonas aeruginosa ARC545 at 100 uM; type: functional, organism-based; summary of the method: as §1
[11] = test system: Pseudomonas aeruginosa; assay: Antimicrobial activity against Pseudomonas aeruginosa ARC546 at 100 uM; type: functional, organism-based; summary of the method: as §1
[12] = test system: Klebsiella pneumoniae; assay: Antimicrobial activity against Klebsiella pneumoniae ARC1865 at 100 uM; type: functional, organism-based; summary of the method: as §1
[13] = test system: Mycolicibacterium smegmatis; assay: Antimicrobial activity against Mycobacterium smegmatis ATCC 607 at 100 uM; type: functional, organism-based
[14] = test system: Mycolicibacterium smegmatis; assay: Antimicrobial activity against Mycobacterium smegmatis mc2155 at 100 uM; type: functional, organism-based; conditions: str. MC2 155
[15] = test system: Candida albicans; assay: Antimicrobial activity against Candida albicans ARC527 at 100 uM; type: functional, organism-based; summary of the method: as §1

Cn1ncc(C(=O)N2CC(Nc3cc(=O)[nH]c4ccccc34)C2)c1Cl
MIC [1]: 50 µM (≈ 17.9 µg/mL)
IC50 [2]: 1800 nM

COc1cc(NC2CCN(C(=O)c3cnn(C)c3Cl)CC2)c2ccccc2n1
MIC [1]: > 200 µM
IC50 [2]: 78000 nM

Cn1ncc(C(=O)N2CCC(Nc3cc(=O)[nH]c4ccc(F)cc34)CC2)c1C(F)(F)F
MIC [1]: 6.2 µM (≈ 2.71 µg/mL)
Activity [3]: inactive
IC50 [2]: 21 nM
Activity [4]: inactive
Activity [5]: inactive
Activity [6]: inactive
Activity [7]: inactive
Activity [8]: inactive
Activity [9]: inactive
Activity [10]: inactive
Activity [11]: inactive
Activity [12]: inactive
Activity [13]: inactive
Activity [14]: inactive
Activity [15]: inactive

Cn1ncc(C(=O)N2CCC(Nc3cc(-c4ccccc4)[nH]c(=O)c3)CC2)c1Cl
MIC [1]: 50 µM (≈ 20.6 µg/mL)
IC50 [2]: 3000 nM

Cn1ncc(C(=O)N2CCC(Nc3cnnc4ccccc34)CC2)c1Cl
MIC [1]: > 200 µM
IC50 [2]: > 10000 nM

Cc1onc(C(=O)N2CCC(Nc3cc(=O)[nH]c4cc(F)c(F)cc34)CC2)c1C
MIC [1]: 0.2 µM (≈ 0.0805 µg/mL)
Activity [3]: inactive
IC50 [2]: 18 nM
Activity [4]: inactive
Activity [5]: inactive
Activity [6]: inactive
Activity [7]: inactive
Activity [8]: inactive
Activity [9]: inactive
Activity [10]: inactive
Activity [11]: inactive
Activity [12]: inactive
Activity [13]: inactive
Activity [14]: inactive
Activity [15]: inactive

Cn1ncc(C(=O)N2CCC(Nc3cc(=O)n(C)c4cc(F)c(F)cc34)CC2)c1Cl
MIC [1]: 3.1 µM (≈ 1.35 µg/mL)
Activity [3]: inactive
IC50 [2]: 20 nM
Activity [4]: inactive
Activity [5]: inactive
Activity [6]: inactive
Activity [7]: inactive
Activity [8]: inactive
Activity [9]: inactive
Activity [10]: inactive
Activity [11]: inactive
Activity [12]: inactive
Activity [13]: inactive
Activity [14]: inactive
Activity [15]: inactive

Cn1ncc(C(=O)N2[C@@H]3CC[C@H]2C[C@@H](Nc2cc(=O)[nH]c4cc(F)c(F)cc24)C3)c1Cl
MIC [1]: 0.06 µM (≈ 0.0269 µg/mL)
IC50 [2]: 9 nM

C[C@H]1C[C@@H](Nc2cc(=O)[nH]c3ccccc23)CCN1C(=O)c1cnn(C)c1Cl
MIC [1]: > 200 µM
IC50 [2]: > 10000 nM

Cn1ncc(C(=O)N2[C@@H]3CC[C@H]2C[C@@H](Nc2cc(=O)n(C)c4cc(F)c(F)cc24)C3)c1Cl
MIC [1]: 0.12 µM (≈ 0.0554 µg/mL)
IC50 [2]: 8 nM

Cc1onc(C(=O)N2[C@@H]3CC[C@H]2C[C@@H](Nc2cc(=O)[nH]c4cc(F)c(F)cc24)C3)c1C
MIC [1]: 0.06 µM (≈ 0.0257 µg/mL)
IC50 [2]: 7 nM

Cn1ncc(C(=O)N2[C@@H]3CC[C@H]2C[C@@H](Nc2cc(-c4ccccc4)[nH]c(=O)c2)C3)c1Cl
MIC [1]: 1.6 µM (≈ 0.701 µg/mL)
IC50 [2]: 53 nM

Cn1ncc(C(=O)N2CCC(Nc3cc(=O)[nH]c4ccccc34)C2)c1Cl (stereo not drawn)
MIC [1]: > 200 µM
IC50 [2]: 4700 nM

Cn1ncc(C(=O)N2[C@@H]3CC[C@H]2C[C@@H](Nc2cc(=O)n(C)c4ccc(F)cc24)C3)c1Cl
MIC [1]: 0.25 µM (≈ 0.111 µg/mL)
IC50 [2]: 12 nM

C[C@H]1C[C@H](Nc2cc(=O)[nH]c3ccccc23)CCN1C(=O)c1cnn(C)c1Cl
MIC [1]: 12.5 µM (≈ 5 µg/mL)
IC50 [2]: 26 nM

Cn1ncc(C(=O)N2CCC(Nc3n[nH]c4ccc(F)cc34)CC2)c1Cl
MIC [1]: > 100 µM
IC50 [2]: 113 nM

Cn1ncc(C(=O)N2[C@@H]3CC[C@H]2C[C@H](Nc2cc(=O)[nH]c4ccc(F)cc24)C3)c1Cl
MIC [1]: > 200 µM
IC50 [2]: 43000 nM
